Common to all, as to type: functional, cell-based
Assay [1] can be described thus: Cytotoxicity against human PLC5 cells by MTT assay. Summed up: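 MTT viability assay on PLC5 hepatocellular carcinoma cells maintained in DMEM with 10% FBS, penicillin, streptomycin and amphotericin B at 37 °C, 5% CO2. IC50 is the concentration giving 50% growth inhibition, interpolated from dose–response curves.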
(Tetrazolium dyes change colour on reduction, which living cells bring about.)

Assay [2] has as its target Tyrosine-protein phosphatase non-receptor type 6 (Homo sapiens) (UniProt P29350). Kind of assay: Agonist activity at SHP1 in human PLC5 cells assessed as increase in SHP1 level at 10 uM after 12 hrs by Western blot analysis. Summed up:
(§1)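 PLC5 cells (ATCC) grown in DMEM with 10% FBS, penicillin G, streptomycin and amphotericin B at 37 °C, 5% CO2. Cells treated at 10 μM for 12 h. Lysates immunoblotted for p-STAT3, STAT3, SHP-1, Mcl-1, survivin, cyclin D1, PARP, with actin as loading control.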
For orientation: In western blotting, separated proteins are transferred to a membrane and probed.

The target is the same in assay [3]. The assay can be described thus: Agonist activity at SHP1 in human PLC5 cells at 10 uM after 6 hrs by immunoprecipitation method.
Assay [4] shares this target. The assay can be described thus: Agonist activity at SHP1 in human PLC5 cells assessed as decrease in pSTAT3-mediated cyclinD1 level at 10 uM after 12 hrs by Western blot analysis. In short, it runs like this:
as §1

Assay [5] shares this target. The assay can be described thus: Agonist activity at SHP1 in human PLC5 cells assessed as decrease in pSTAT3-mediated survivin level at 10 uM after 12 hrs by Western blot analysis. In short, it runs like this:
as §1

Assay [6] shares this target. Kind of assay: Agonist activity at SHP1 in human PLC5 cells assessed as decrease in pSTAT3-mediated Mcl1 level at 10 uM after 12 hrs by Western blot analysis. Summed up:
as §1

For assay [7] the target is unchanged. Kind of assay: Agonist activity at SHP1 in human PLC5 cells assessed as inhibition of STAT3 Y705 phosphorylation at 10 uM after 12 hrs by Western blot analysis. In short, it runs like this:
as §1

For assay [8] the target is unchanged. Kind of assay: Agonist activity at SHP1 in human PLC5 cells assessed as inhibition of IL6-induced STAT3 phosphorylation at 10 uM incubated for 24 hrs prior to IL6-induction measured after 30 mins by sandwich ELISA. Summed up:
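PLC5 cells, cultured in DMEM/10% FBS with antibiotics at 37 °C, 5% CO2, were pretreated with compound at 10 μM for 24 h. IL-6 (10 ng/mL) stimulation followed for 30 min before STAT3 activity was read.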
(In an ELISA, binding on a coated surface is turned into a signal by an enzyme label.)

The structures appear in SMILES notation. Active and inactive are the calls of the source. No cut-off for these calls is given here. A value given as a limit tells only on which side of the number the result lay.

Sequence of Tyrosine-protein phosphatase non-receptor type 6 (Homo sapiens) (P29350 whole entry): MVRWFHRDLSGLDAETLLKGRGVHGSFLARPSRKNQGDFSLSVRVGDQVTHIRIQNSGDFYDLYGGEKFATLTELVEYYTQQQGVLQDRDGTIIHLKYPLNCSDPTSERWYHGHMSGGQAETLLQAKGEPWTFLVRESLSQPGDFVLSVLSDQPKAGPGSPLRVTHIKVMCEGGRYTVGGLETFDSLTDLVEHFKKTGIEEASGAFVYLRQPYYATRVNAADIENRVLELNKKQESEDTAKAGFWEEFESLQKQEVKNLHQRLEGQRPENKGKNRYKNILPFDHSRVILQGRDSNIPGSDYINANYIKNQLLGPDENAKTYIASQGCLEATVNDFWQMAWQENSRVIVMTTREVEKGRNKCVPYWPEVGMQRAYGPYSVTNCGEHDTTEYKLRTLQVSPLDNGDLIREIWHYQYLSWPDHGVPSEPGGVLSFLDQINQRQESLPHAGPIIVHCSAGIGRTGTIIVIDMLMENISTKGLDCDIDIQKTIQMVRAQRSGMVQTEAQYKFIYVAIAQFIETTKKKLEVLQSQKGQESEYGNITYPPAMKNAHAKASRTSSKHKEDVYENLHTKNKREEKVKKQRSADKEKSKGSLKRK

Take `COc1cc(-c2cc3ccccc3[nH]2)[nH]c1C1SCCCS1`: in assay [1], the IC50 (as a rule, the concentration that inhibits the measured activity by half) was greater than 40 µM.
`COC1=CC(c2cc3ccccc3[nH]2)=N/C1=C\c1ccc(-c2cc3ccccc3[nH]2)[nH]1`: the outcome in assay [2], in assay [3], in assay [4], in assay [5] and in assay [6] was Active. Further, the inhibition result in assay [7] and in assay [8] was “Active” each time. Besides, in assay [1], half-maximal inhibition (IC50) was put at 15.9 µM.
`COc1cc(-c2cc3ccccc3[nH]2)[nH]c1/C=C1\C(=O)Nc2ccccc21` gave an IC50 in assay [1] of 35.4 µM.
The same measure, in the same setting: the same measure for `COC1=CC(c2cccs2)=N/C1=C\c1ccc[nH]1`: greater than 40 µM.
The same measure, in the same setting: the same measure for `COc1cc(-c2cc3ccccc3n2C(=O)OC(C)(C)C)[nH]c1/C=C1/SC(=O)NC1=O`: greater than 40 µM; for `COC1=CC(c2cccs2)=N/C1=C\c1[nH]c(C)cc1C`: greater than 40 µM.
For the compound `COC1=CC(c2ccco2)=N/C1=C\c1ccc[nH]1`, the outcome in assay [2], in assay [4], in assay [5] and in assay [6] was inactive. For the same compound, in assay [7], the inhibition entry was “inactive”. In addition, in assay [1], the half-inhibitory concentration (IC50) was greater than 40 µM.
As for `COC1=CC(c2cc3ccccc3[nH]2)=N/C1=C\c1ccc[nH]1`, the result in assay [2], in assay [3], in assay [4], in assay [5] and in assay [6] was Active. Moreover, the inhibition entry in assay [7] and in assay [8] was “Active” throughout. The compound further yielded an IC50 in assay [1] of 13.2 µM.
On to `COC1=CC(c2cc3ccccc3[nH]2)=N/C1=C\c1[nH]c(C)cc1C` [OBATOCLAX], for which the IC50 in assay [1] was determined as 12.1 µM.
On the same count and under the same terms, to `COC1=CC(c2cccs2)=N/C1=C\c1cccs1` belongs 25.9 µM; to `COC1=CC(c2cc3ccccc3n2C(=O)OC(C)(C)C)=N/C1=C\c1ccc[nH]1`, greater than 40 µM.
Consider `COC1=CC(c2cc3cc(Br)ccc3[nH]2)=N/C1=C\c1ccc[nH]1`, for which the result in assay [2], in assay [3], in assay [4], in assay [5] and in assay [6] was Active. In addition, the inhibition entry in assay [7] and in assay [8] was “Active” in each case. Also, the IC50 in assay [1] is 6.3 µM.
`COC1=CC(c2cc3ccccc3[nH]2)=N/C1=C\c1cccs1` had an IC50 in assay [1] greater than 40 µM.
The same measure, in the same setting: to `COc1cc(-c2cc3ccccc3n2C(=O)OC(C)(C)C)[nH]c1/C=C1\C(=O)Nc2ccccc21` belongs greater than 40 µM; to `COC1=CC(c2cc3ccccc3n2C(=O)OC(C)(C)C)=N/C1=C\c1[nH]c(C)cc1C`, 28.4 µM; to `COc1cc(-c2cc3ccccc3[nH]2)[nH]c1/C=C1/SC(=O)NC1=O`, 27.5 µM.
